Experimental data pooled from the literature.
Lines come from different studies, so protocols differ.
CDK2 with cyclin A2: Cyclin-dependent kinase 2, with cyclin A2 (CDK2, Homo sapiens, UniProt P24941)
ST14: Suppressor of tumorigenicity 14 protein (ST14, Homo sapiens, UniProt Q9Y5Y6)

`COc1cc(-c2cncc3c2CN(C)Cc2cc(N4CCNCC4)ccc2-3)cc(OC)c1OC` has a remaining activity of 86% (Vascular endothelial growth factor receptor 3 (FLT4, Homo sapiens, UniProt P35916); enzyme activity; inhibitor; 1 µM).
`CC(=O)Nc1c(N)nc(SCC(=O)NN)[nH]c1=O` has an inhibition of 22.9% (CDK2 with cyclin A2; enzyme activity; inhibitor; 10 nM).
With `CCC[C@H](NC(=O)[C@H](Cc1cscn1)NC(=O)CCc1ccccc1)C(=O)N[C@@H](CCCNC(=N)N)C(=O)c1nc2ccccc2s1` the remaining activity was 45% (ST14; enzyme activity; inhibitor; 0.1 µM).
For `CNC(=O)c1cc(Oc2ccc(NC(=O)Nc3ccc(Cl)c(C(F)(F)F)c3)cc2)ccn1`, the inhibition was 58.2% (CDK2 with cyclin A2; enzyme activity; inhibitor; 0.1 µM).
`N=C(N)NCCC[C@H](NC(=O)[C@H](Cc1ccc2ccccc2c1)NC(=O)[C@H](Cc1cscn1)NC(=O)CCc1ccccc1)C(=O)c1nc2ccccc2s1` has a remaining activity of 8% (ST14; enzyme activity; inhibitor; 0.1 µM).
`CNc1ncc2c(/C=C/C(=O)N3CCC(OC)CC3)nn(Cc3cccc(C(F)(F)F)c3)c2n1` gave a remaining activity of 83% (ALK tyrosine kinase receptor (ALK, Homo sapiens, UniProt Q9UM73); enzyme activity; inhibitor; radiometric; 1 µM).
The inhibition of `CC(=O)Nc1c(N)nc(SCC(=O)N/N=C/c2ccc([N+](=O)[O-])cc2)[nH]c1=O` is reported as 51.5% (CDK2 with cyclin A2; enzyme activity; inhibitor; 0.5 µM).
`Cc1cc([C@@H](C)Nc2ccccc2C(=O)O)c2nc(N3CCC(F)(F)CC3)c(C#N)c(=O)n2c1` gave a remaining binding of 100% (Angiopoietin-1 receptor (TEK, Homo sapiens, UniProt Q02763); binding; competition with immobilised ligand; 10 µM).
With `N=C(N)NCCC[C@H](NC(=O)C1(NC(=O)[C@H](Cc2cscn2)NC(=O)CCc2ccccc2)CC1)C(=O)c1nc2ccccc2s1` the remaining activity was 19% (ST14; enzyme activity; inhibitor; 0.1 µM).
For `C=CC(=O)N1CCC(COCC(=O)N2CCN(c3nc(-c4cnc(N)nc4C(F)F)nc(N4CCOC[C@@H]4C)n3)CC2)CC1`, the remaining binding was 79% (ALK tyrosine kinase receptor (ALK, Homo sapiens, UniProt Q9UM73, C1156Y); binding; competition with immobilised ligand; 1 µM).
